# From ChEMBL document CHEMBL1154176, “Thiazolidinedione derivatives as PTP1B inhibitors with antihyperglycemic and antiobesity effects” (Bioorg Med Chem Lett, 2009)
# Activity calls are given as the source filed them. No cut-off for these calls is given here.
# How the values were obtained:
# [1] = target: T1, Tyrosine-protein phosphatase non-receptor type 1 (Homo sapiens, UniProt P18031); assay: Inhibition of PTP1B
# T1 sequence (P18031 whole entry): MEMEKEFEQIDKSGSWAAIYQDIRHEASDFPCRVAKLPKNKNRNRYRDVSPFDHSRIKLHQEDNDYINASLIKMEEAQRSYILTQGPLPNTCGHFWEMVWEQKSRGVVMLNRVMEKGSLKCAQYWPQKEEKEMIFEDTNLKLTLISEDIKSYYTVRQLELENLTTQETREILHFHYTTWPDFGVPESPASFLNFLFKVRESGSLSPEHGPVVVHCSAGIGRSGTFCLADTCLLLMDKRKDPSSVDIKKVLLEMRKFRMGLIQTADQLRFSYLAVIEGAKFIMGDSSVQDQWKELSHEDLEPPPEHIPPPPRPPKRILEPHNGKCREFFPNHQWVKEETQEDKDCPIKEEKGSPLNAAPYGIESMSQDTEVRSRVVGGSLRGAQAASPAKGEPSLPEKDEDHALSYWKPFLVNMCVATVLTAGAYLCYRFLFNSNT
# Mus musculus [2] = assay: Hypoglycemic activity in high fat diet-induced obese C57BL/6J Jms Slc mouse model assessed as reduction in fasting blood glucose level at 143 mg/kg/day, po for 4 weeks administered with high fat diet measured after 6 hrs of fasting; assay type: functional, organism-based
# Procedure, shortened: (§1)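 After 8 wk of HFD and 4 wk of HFD with drug in the diet (2.0 g/kg diet), mice were fasted 6 h. Fasting blood glucose was taken at 0 min, glucose was then injected intraperitoneally, and tail blood was sampled at timed intervals up to 120 min.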
# Mus musculus [3] = assay: Antiobesity activity in high fat diet-induced obese C57BL/6J Jms Slc mouse model assessed as epididymal fat at 143 mg/kg/day, po for 4 weeks administered with high fat diet followed by 5 days recovery period on their own high fat diet with drug (Rvb= 1.87 +/- 0.08 g); assay type: functional
# Procedure, shortened: (§2)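 Obesity was induced by HFD (45% kcal fat) for 8 wk, followed by 4 wk of HFD or HFD with drug in the diet (2.0 g/kg diet). After the glucose tolerance test, mice stayed on their diets for 5 d more and were fasted overnight. Epididymal and retroperitoneal fat pads were excised and weighed. Significance versus HFD by one-way ANOVA.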
# [4] = Selectivity for PTP1B over TC-PTP
# [5] = Inhibition of yeast PTP1; set-up: species or system Saccharomyces cerevisiae
# Procedure, shortened: (§3)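 Phosphatase activity was measured as p-nitrophenyl phosphate hydrolysis (2 mM pNPP in the reaction) over a range of inhibitor concentrations to derive IC50. Conditions were identical for all enzymes except enzyme level: PTP1B 40 nM, E. coli-expressed SHP-1 catalytic domain 100 nM, E. coli-expressed YPTP1 15 nM, LAR-D1 and TC-PTP 33 units/mL. Ki was calculated as IC50 = Ki(1+[S]/KM). Mean ± SD of two or more experiments.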
# [6] = target: Tyrosine-protein phosphatase non-receptor type 6 (Homo sapiens, UniProt P29350); assay: Inhibition of SHP1 catalytic domain expressed in Escherichia coli; procedure, shortened: as §3
# Tyrosine-protein phosphatase non-receptor type 6, sequence (P29350 whole entry, the tested form may be a part): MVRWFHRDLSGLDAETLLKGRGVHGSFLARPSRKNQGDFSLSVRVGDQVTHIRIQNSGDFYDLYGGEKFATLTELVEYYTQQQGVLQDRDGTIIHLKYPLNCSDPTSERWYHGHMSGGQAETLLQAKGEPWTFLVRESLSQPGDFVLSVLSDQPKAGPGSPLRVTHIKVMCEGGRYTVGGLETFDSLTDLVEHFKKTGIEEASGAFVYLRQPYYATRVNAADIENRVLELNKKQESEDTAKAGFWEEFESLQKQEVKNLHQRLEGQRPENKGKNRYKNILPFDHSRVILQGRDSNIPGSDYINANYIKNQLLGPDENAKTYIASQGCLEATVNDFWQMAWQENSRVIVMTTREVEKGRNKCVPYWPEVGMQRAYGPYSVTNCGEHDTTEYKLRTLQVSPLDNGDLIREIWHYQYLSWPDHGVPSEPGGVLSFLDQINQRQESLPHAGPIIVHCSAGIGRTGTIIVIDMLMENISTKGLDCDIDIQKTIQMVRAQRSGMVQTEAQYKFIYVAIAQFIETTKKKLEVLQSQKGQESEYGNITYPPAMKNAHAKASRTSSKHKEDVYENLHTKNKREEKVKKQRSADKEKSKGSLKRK
# [7] = Selectivity for PTP1B over yeast PTP1
# Mus musculus [8] = assay: Antiobesity activity in high fat diet-induced obese C57BL/6J Jms Slc mouse model assessed as decrease in body weight gain per kilocalories of food intake at 143 mg/kg/day, po for 4 weeks administered with high fat diet; assay type: functional; set-up: scale not given: the % may be the effect or the level left
# Procedure, shortened: (§4)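 Male C57BL/6J Jms Slc mice were acclimatized 1 wk on low-fat diet (10% kcal fat), then fed high-fat diet (45% kcal fat) ad libitum for 8 wk. They were split into groups of equal mean body weight and given HFD or HFD with drug mixed into the food (2.0 g/kg diet; DMSO plus 1% aqueous polyglycerol fatty acid ester) for 4 wk. Read-outs: weight gain and feed efficiency (weight gain/kcal ×100).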
# Mus musculus [9] = assay: Hypoglycemic activity in high fat diet-induced obese C57BL/6J Jms Slc mouse model assessed as triglyceride level at 143 mg/kg/day, po for 4 weeks administered with high fat diet followed by 5 days recovery period on their own high fat diet with drug (Rvb= 124 +/- 16 mg/dL); assay type: functional
# Procedure, shortened: (§5)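 HFD-obese mice (8 wk HFD) received HFD with drug in the diet (2.0 g/kg diet) for 4 wk, then continued 5 d on their diets. After an overnight fast and anesthesia, blood was taken by cardiac puncture. Serum triglyceride and total cholesterol were measured by enzymatic kits, and NEFA by a half-micro test kit. Mean ± SD, n = 8/group; one-way ANOVA.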
# Mus musculus [10] = assay: Hypoglycemic activity in high fat diet-induced obese C57BL/6J Jms Slc mouse model assessed as total cholesterol level at 143 mg/kg/day, po for 4 weeks administered with high fat diet followed by 5 days recovery period on their own high fat diet with drug (Rvb= 152 +/- 6 mg/dL); assay type: functional; procedure, shortened: as §5
# [11] = target: T2, Tyrosine-protein phosphatase non-receptor type 2 (Homo sapiens, UniProt P17706); assay: Inhibition of TC-PTP; procedure, shortened: as §3
# T2 sequence (P17706 whole entry): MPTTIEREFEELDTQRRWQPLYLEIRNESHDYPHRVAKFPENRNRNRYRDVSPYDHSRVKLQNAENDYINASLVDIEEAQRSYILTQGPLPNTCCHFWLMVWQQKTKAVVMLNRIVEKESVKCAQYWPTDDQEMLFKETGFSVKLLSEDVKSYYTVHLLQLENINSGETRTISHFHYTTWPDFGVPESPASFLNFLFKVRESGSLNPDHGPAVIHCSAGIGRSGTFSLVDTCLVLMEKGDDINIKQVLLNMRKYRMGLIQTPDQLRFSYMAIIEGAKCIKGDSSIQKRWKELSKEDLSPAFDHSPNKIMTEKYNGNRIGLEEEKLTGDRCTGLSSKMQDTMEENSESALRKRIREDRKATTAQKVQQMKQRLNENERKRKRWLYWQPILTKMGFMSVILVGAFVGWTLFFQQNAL
# [12] = Inhibition of Yersinia YOP
# Procedure, shortened: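 Purchased YOP enzyme at 50 units (manufacturer's definition)/mL, with p-nitrophenyl phosphate substrate at 2 mM in the reaction mixture. pNPP hydrolase activity was measured across a range of inhibitor concentrations to derive IC50. Ki was obtained from IC50 = Ki(1 + [S]/KM). Values are mean and SD of two or more experiments.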
# Mus musculus [13] = assay: Antiobesity activity in high fat diet-induced obese C57BL/6J Jms Slc mouse model assessed as retroperitoneal fat at 143 mg/kg/day, po for 4 weeks administered with high fat diet followed by 5 days recovery period on their own high fat diet with drug (Rvb= 0.69 +/- 0.06 g); assay type: functional; procedure, shortened: as §2
# [14] = target: Receptor-type tyrosine-protein phosphatase F (Homo sapiens, UniProt P10586); assay: Inhibition of membrane proximal catalytic domain of LAR; procedure, shortened: as §3
# Receptor-type tyrosine-protein phosphatase F, sequence (P10586 whole entry, the tested form may be a part): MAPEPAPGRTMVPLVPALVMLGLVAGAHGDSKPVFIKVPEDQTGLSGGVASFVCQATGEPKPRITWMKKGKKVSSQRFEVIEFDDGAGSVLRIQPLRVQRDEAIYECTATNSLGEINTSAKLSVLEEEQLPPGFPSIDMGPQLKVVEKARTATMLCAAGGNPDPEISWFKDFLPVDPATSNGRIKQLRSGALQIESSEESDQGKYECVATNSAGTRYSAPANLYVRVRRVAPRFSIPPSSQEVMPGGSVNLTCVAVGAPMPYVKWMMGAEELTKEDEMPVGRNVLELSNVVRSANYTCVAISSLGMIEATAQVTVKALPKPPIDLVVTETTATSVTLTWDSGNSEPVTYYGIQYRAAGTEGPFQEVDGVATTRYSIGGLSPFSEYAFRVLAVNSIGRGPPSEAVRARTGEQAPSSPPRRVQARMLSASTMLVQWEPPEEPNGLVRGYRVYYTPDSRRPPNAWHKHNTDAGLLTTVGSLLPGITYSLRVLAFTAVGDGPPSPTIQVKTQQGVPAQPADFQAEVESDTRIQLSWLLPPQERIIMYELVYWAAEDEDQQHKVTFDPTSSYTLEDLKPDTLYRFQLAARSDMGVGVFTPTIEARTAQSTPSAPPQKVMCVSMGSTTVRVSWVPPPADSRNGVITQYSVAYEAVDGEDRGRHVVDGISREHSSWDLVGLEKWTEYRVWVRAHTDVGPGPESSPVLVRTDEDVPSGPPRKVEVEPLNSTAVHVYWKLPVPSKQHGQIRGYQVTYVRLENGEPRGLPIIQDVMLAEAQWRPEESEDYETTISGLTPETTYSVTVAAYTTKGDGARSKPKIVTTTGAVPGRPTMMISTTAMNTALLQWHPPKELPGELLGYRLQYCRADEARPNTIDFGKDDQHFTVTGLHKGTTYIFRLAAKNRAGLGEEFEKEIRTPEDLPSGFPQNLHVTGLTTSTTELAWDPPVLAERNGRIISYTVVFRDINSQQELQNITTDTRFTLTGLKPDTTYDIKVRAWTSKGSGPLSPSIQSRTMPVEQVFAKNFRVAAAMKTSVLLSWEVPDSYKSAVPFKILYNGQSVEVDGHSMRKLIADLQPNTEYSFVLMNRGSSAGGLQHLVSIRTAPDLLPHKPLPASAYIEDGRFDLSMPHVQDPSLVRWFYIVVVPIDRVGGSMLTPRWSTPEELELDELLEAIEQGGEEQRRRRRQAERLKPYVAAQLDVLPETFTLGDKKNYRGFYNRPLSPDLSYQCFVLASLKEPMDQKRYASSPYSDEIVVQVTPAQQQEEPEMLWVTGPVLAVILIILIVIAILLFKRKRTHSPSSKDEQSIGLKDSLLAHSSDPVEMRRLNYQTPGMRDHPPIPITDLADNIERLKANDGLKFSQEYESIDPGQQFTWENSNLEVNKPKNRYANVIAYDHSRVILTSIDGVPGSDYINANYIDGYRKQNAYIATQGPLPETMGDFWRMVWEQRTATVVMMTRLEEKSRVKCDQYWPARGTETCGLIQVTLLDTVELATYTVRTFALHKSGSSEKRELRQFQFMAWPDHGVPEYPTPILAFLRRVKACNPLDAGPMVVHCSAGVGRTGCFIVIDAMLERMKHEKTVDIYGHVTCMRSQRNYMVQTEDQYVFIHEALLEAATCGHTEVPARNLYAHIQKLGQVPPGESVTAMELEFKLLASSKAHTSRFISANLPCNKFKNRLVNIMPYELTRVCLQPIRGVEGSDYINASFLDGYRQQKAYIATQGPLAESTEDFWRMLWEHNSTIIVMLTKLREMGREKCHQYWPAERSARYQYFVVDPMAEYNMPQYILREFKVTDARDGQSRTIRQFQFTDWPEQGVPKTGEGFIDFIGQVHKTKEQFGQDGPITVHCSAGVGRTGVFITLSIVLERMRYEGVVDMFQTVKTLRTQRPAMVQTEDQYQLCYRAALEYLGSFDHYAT
# Mus musculus [15] = assay: Hypoglycemic activity in high fat diet-induced obese C57BL/6J Jms Slc mouse model at 143 mg/kg/day, po for 4 weeks administered with high fat diet by glucose tolerance test; assay type: functional, organism-based; procedure, shortened: as §1
# Mus musculus [16] = assay: Antiobesity activity in high fat diet-induced obese C57BL/6J Jms Slc mouse model assessed as body weight gain at 143 mg/kg/day, po for 4 weeks administered with high fat diet (Rvb= 4.88 +/- 0.46 g); assay type: functional; procedure, shortened: as §4
# Mus musculus [17] = assay: Hypoglycemic activity in high fat diet-induced obese C57BL/6J Jms Slc mouse model assessed as non-esterified free fatty acid level at 143 mg/kg/day, po for 4 weeks administered with high fat diet followed by 5 days recovery period on their own high fat diet with drug (Rvb= 0.71 +/- 0.22 mM); assay type: functional; procedure, shortened: as §5
# [18] = Selectivity for PTP1B over membrane proximal catalytic domain of LAR
compound,measurement,setting,value
O=C1NC(=O)/C(=C/c2cc(F)ccc2OCc2cc(C(F)(F)F)cc(C(F)(F)F)c2)S1,IC50,[1],8 µM
CCc1ccc(CCOc2ccc(CC3SC(=O)NC3=O)cc2)nc1 (stereo unspecified) [PIOGLITAZONE],IC50,[1],220 µM
O=C1NC(=O)/C(=C/c2ccc(OCc3ccccc3)cc2)S1,IC50,[1],64 µM
O=C1NC(=O)/C(=C/c2ccc(OCc3ccccc3)c(Br)c2)S1,IC50,[1],15 µM
O=C1NC(=O)/C(=C/c2ccc(OCc3ccccc3)c(-c3ccccc3)c2)S1,IC50,[1],9 µM
O=C1NC(=O)/C(=C/c2cc(-c3ccccc3)ccc2OCc2ccccc2)S1,IC50,[1],16 µM
Cc1c(C)c2c(c(C)c1O)CCC(C)(COc1ccc(CC3SC(=O)NC3=O)cc1)O2 (stereo unspecified) [TROGLITAZONE],IC50,[1],55 µM
O=C1NC(=O)/C(=C/c2cc(Br)ccc2OCc2cccc(C(F)(F)F)c2)S1,IC50,[1],8 µM
O=C1NC(=O)/C(=C/c2cc(Br)ccc2OCc2ccc(F)cc2)S1,IC50,[1],23 µM
O=C1NC(=O)/C(=C/c2cc(Br)ccc2OCc2ccc(C(F)(F)F)cc2)S1,IC50,[1],8 µM
O=C1NC(=O)/C(=C/c2cc(Br)ccc2OCc2cc(C(F)(F)F)cc(C(F)(F)F)c2)S1,Activity,Mus musculus [2],inactive
same,Activity,Mus musculus [3],1.27 g
same,IC50,[1],5 µM
same,Ki,[1],2100 nM
same,fold change (FC),[4],2.2
same,IC50,[5],18 µM
same,Ki,[5],7.7 µM
same,IC50,[6],5.8 µM
same,Ki,[6],2200 nM
same,fold change (FC),[7],3.7
same,Activity,Mus musculus [8],0.68%
same,Activity,Mus musculus [9],78 mg/dL
same,Activity,Mus musculus [10],125 mg/dL
same,IC50,[11],16 µM
same,Ki,[11],4.5 µM
same,IC50,[12],6 µM
same,Activity,Mus musculus [13],0.42 g
same,IC50,[14],> 100 µM
same,Activity,Mus musculus [15],Active
same,Activity,Mus musculus [16],2.16 g
same,Activity,Mus musculus [17],0.22 mM
same,fold change (FC),[18],> 20
O=C1NC(=O)/C(=C/c2ccc(OCc3ccc(F)cc3)cc2)S1,IC50,[1],68 µM
O=C1NC(=O)/C(=C/c2ccc(OCc3ccc(F)cc3)c(Br)c2)S1,IC50,[1],11 µM
O=C1NC(=O)/C(=C/c2cc(Br)ccc2OCc2ccccc2)S1,IC50,[1],9 µM
O=C1NC(=O)/C(=C/c2ccc(OCc3ccc(C(F)(F)F)cc3)c(Br)c2)S1,IC50,[1],5 µM
O=C1NC(=O)/C(=C/c2cc(Br)ccc2OCc2ccccc2C(F)(F)F)S1,IC50,[1],8 µM
O=C1NC(=O)/C(=C/c2cc(F)ccc2OCc2ccc(C(F)(F)F)cc2)S1,IC50,[1],15 µM
CN(CCOc1ccc(CC2SC(=O)NC2=O)cc1)c1ccccn1 (stereo unspecified) [ROSIGLITAZONE],IC50,[1],400 µM
O=C1NC(=O)/C(=C/c2ccc(OCc3ccc(C(F)(F)F)cc3)cc2)S1,IC50,[1],14 µM
O=C1NC(=O)/C(=C/c2ccc(OCc3ccc(C(F)(F)F)cc3)c(-c3ccccc3)c2)S1,IC50,[1],6 µM
